Structures are written as SMILES. Calls of active or inactive are those of the source. No rule for the calls is given here.

Series [1] has as its target T1, L-lactate dehydrogenase A chain (Homo sapiens, UniProt P00338). Description: Inhibition of recombinant human LDHA using sodium pyruvate as substrate preincubated for 5 mins followed by diaphorase/resazurin addition and measured after 20 mins by fluorescence based assay.
A short description of series [2]: Oral bioavailability in CD-1 mouse at 50 mg/kg and measured up to 24 hrs by LC/MS-MS analysis. The format is ADME, organism-based. The settings on record: in vivo. A digest of the protocol: (§1)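 Male CD1 mice, about 6–8 weeks old and 20–30 g, were dosed PO at 40 or 50 mg/kg in 0.1 M NaOH in PBS, pH 7–8.5, prepared the same day. Three mice per cohort. Dorsal metatarsal vein blood was collected into heparin at 15, 30 min and 1, 2, 4, 8, 12, 24 h. Plasma was spun at 4 °C, frozen at –75 °C and quantified by LC–MS/MS.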

Series [3] is described as follows: Cmax in CD-1 mouse at 10 mg/kg, iv and measured up to 24 hrs by LC/MS-MS analysis. The format is ADME, organism-based. The arrangement: route intravenous, dose 10 mg/kg, time <=24. The settings on record: in vivo. A digest of the protocol: (§2)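 Male CD1 mice, about 6–8 weeks old and 20–30 g, received 10 mg/kg IV in 0.1 M NaOH in PBS adjusted to pH 7–8.5, made fresh on the day of dosing. Three mice per cohort. Blood was taken from the dorsal metatarsal vein at 5, 15, 30 min and 1, 2, 4, 8, 12, 24 h into heparin tubes. Plasma was spun at 4 °C, stored at –75 °C and analysed by LC–MS/MS. For IV dosing Cmax = C0.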

The nature of series [4]: Cmax in CD-1 mouse at 50 mg/kg, po and measured up to 24 hrs by LC/MS-MS analysis. The format is ADME, organism-based. The arrangement: route oral, dose 50 mg/kg, time <=24. The settings on record: in vivo. A digest of the protocol:
as §1

The species named for series [5] is Sus scrofa. The experiment in a line: Inhibition of porcine heart MDH using malic acid as substrate preincubated for 10 mins followed by substrate addition and measured after 5 mins by resazurin based fluorescence based assay. The settings on record: time 15.0 min. Background: Resazurin is reduced to fluorescent resorufin, in cell work by metabolically active cells.

In series [6] the target is L-lactate dehydrogenase B chain (Homo sapiens) (UniProt P07195). The experiment in a line: Inhibition of recombinant human LDHB using sodium pyruvate as substrate preincubated for 5 mins followed by diaphorase/resazurin addition and measured after 20 mins by fluorescence based assay.
The target of series [7] is T1, L-lactate dehydrogenase A chain. The experiment in a line: Inhibition of LDHA in human A673 cells assessed as decrease in lactate production incubated for 2 hrs by lactate oxidase-coupled fluorescence based assay. The format is cell-based.
For series [8] the target is unchanged. The experiment in a line: Inhibition of GS[HiBiT]GS-tagged LDHA (unknown origin) expressed in HEK-293T cells measured after 1 hr by […]. The format is cell-based. A digest of the protocol:
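HEK293T cells were transiently transfected for 24 h with CMV-driven LDHA carrying a C-terminal GS[HiBiT]GS tag, then reseeded at 2500 cells/well in DPBS with Ca/Mg and 1 g/L glucose. […] Cells were lysed with NP40, and 11S (100 nM final) plus furimazine was added.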

Series [9] shares this target. The experiment in a line: Inhibition of LDHA in human MIA PaCa-2 cells assessed as decrease in lactate production incubated for 2 hrs by lactate oxidase-coupled fluorescence based assay. Type of series: cell-based.
The nature of series [10]: AUClast in CD-1 mouse at 10 mg/kg, iv and measured up to 24 hrs by LC/MS-MS analysis. Type of series: ADME, organism-based. Conditions: in vivo. The arrangement: route intravenous, dose 10 mg/kg, time <=24. The procedure, abridged: as §2
Series [11] is described as follows: Terminal half life in CD-1 mouse at 50 mg/kg, po and measured up to 24 hrs by LC/MS-MS analysis. The format is ADME, organism-based. The settings on record: in vivo. A digest of the protocol:
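Male CD1 mice, about 6–8 weeks old and 20–30 g, were dosed PO at 40 or 50 mg/kg in 0.1 M NaOH in PBS, pH 7–8.5, prepared the same day. Three mice per cohort. Plasma was spun at 4 °C, frozen at –75 °C and quantified by LC–MS/MS.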

A short description of series [12]: AUClast in CD-1 mouse at 50 mg/kg, po and measured up to 24 hrs by LC/MS-MS analysis. The format is ADME, organism-based. The arrangement: route oral, dose 50 mg/kg, time <=24. Conditions: in vivo. A digest of the protocol:
as §1

Series [13] in a line: Volume of distribution at steady state in CD-1 mouse at 10 mg/kg, iv and measured up to 24 hrs by LC/MS-MS analysis. The format is ADME, organism-based. The settings on record: in vivo. The procedure, abridged:
as §2

Series [14] is described as follows: Terminal half life in CD-1 mouse at 10 mg/kg, iv and measured up to 24 hrs by LC/MS-MS analysis. The settings on record: in vivo. Type of series: ADME, organism-based. The procedure, abridged:
as §2

The test system of series [15] is A673. The experiment in a line: Cytotoxicity against human A673 cells assessed as reduction in cell viability after 48 hrs by CellTiter-Glo assay. Type of series: functional, cell-based. Conditions: A673, 48 h. In general terms: In ATP-based viability assays light output follows the ATP content of the culture.
The test system of series [16] is MIA PaCa-2. The experiment in a line: Cytotoxicity against human MIA PaCa-2 cells assessed as reduction in cell viability after 48 hrs by CellTiter-Glo assay. Type of series: functional, cell-based. The settings on record: MIA PaCa-2, 48 h.

Chain of L-lactate dehydrogenase B chain (Homo sapiens) (P07195 2-334 limits assumed): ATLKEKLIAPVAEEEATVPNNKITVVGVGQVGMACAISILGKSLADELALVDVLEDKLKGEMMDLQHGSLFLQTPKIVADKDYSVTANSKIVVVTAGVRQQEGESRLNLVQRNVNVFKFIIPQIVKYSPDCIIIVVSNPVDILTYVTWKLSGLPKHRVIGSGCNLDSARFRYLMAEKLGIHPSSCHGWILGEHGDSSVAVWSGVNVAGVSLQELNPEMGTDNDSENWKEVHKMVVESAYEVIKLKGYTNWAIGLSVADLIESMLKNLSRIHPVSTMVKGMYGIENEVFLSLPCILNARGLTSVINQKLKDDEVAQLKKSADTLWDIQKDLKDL

For orientation: IC50 means the concentration at which inhibition is half-maximal. The Cmax is the highest concentration seen after dosing. Usually Vdss stands for a proportionality between amount in the body and measured concentration, not a real space. Lower therefore signals little distribution into tissue. In the case of `Cc1ccc(C#Cc2cccc(-c3nn(-c4nc(C(=O)O)cs4)c(CC4CC4)c3Cc3ccc(S(N)(=O)=O)c(F)c3)c2)o1`, the IC50 in series [1] was 36 nM; in series [7], 450 nM; in series [8], 168 nM; in series [9] it was 432 nM; in series [15] it was 285 nM; in series [16] it was 296 nM. The same compound had a F in [2] of 89%. In addition, the results for the Cmax in [3] and in series [4] were 4570 ng/mL and 2280 ng/mL, respectively. For the same compound, the inhibition result in series [5] is “inactive”. Besides, the inhibition result in series [6] is “Active”. Also, the AUClast in series [10] is 2280 ng·h/mL; in [12], 10170 ng·h/mL. For the same compound, the “beta t1/2” value was 3.7 h in series [11] and 5 h in series [14]. The compound further gave a Vdss in series [13] of 12.5 L/kg.
For `Cc1ccc(C#Cc2cccc(-c3nn(-c4nc(C(=O)O)cs4)c(CCC4CC4)c3Cc3ccc(S(N)(=O)=O)c(F)c3)c2)s1`, the IC50 in series [1] came out at 117 nM; in [7] it was 174 nM; in series [8], 152 nM; in series [9], 172 nM; in series [15], 187 nM. This compound also yielded a F in series [2] of 42%. Moreover, the Cmax is 58200 ng/mL in series [3] and 6850 ng/mL in [4]. Besides, the inhibition result in [5] was “inactive”. Further, in [6], the inhibition result is “Active”. Further, the results for the AUClast in series [10] and in series [12] were 9600 ng·h/mL and 20030 ng·h/mL, respectively. Further, the “beta t1/2” value in series [11] is 3.7 h; in series [14], 5.8 h. The same compound returned a Vdss in [13] of 1.47 L/kg.
For the compound `Cc1ncc(C#Cc2cc(-c3nn(-c4nc(C(=O)O)cs4)c(CC4CC4)c3Cc3ccc(S(N)(=O)=O)c(F)c3)ccc2F)s1`, the IC50 in series [1] is 33 nM; in series [7], 937 nM; in series [9], 867 nM; in [15], 569 nM; in series [16], 488 nM. In series [2], this compound registered an F of 38%. In addition, the Cmax in series [3] amounted to 5500 ng/mL; in series [4] it was 1820 ng/mL. Further, in series [5], the inhibition result is “inactive”. Moreover, the inhibition entry in [6] is “Active”. The figures for the AUClast in series [10] and in series [12] were 1820 ng·h/mL and 3440 ng·h/mL, respectively. Also, the figures for the “beta t1/2” value in series [11] and in series [14] were 3.2 h and 5.75 h, respectively. Besides, the distribution volume (Vdss) in series [13] amounted to 13.9 L/kg.
Consider `NS(=O)(=O)c1ccc(Cc2c(-c3cccc(-c4ccccc4)c3)nn(-c3nc(C(=O)O)cs3)c2CC2CC2)cc1`, for which the “beta t1/2” value in series [14] came out at 0.85 h.
In the case of `Cc1ccc(C#Cc2cc(-c3nn(-c4nc(C(=O)O)cs4)c(CC4CC4)c3Cc3ccc(S(N)(=O)=O)c(F)c3)ccc2F)o1`, the IC50 in series [1] stood at 47 nM; in series [7] it was 544 nM; in series [8] it was 79 nM; in [9], 547 nM. The F in series [2] is on record as 106%. Besides, the Cmax in series [3] came to 4770 ng/mL; in series [4] it was 1260 ng/mL. Moreover, in series [5], the inhibition result is “inactive”. In series [6], the inhibition result is “Active”. The values for the AUClast in series [10] and in series [12] were 2320 ng·h/mL and 13520 ng·h/mL, respectively. Also, the “beta t1/2” value in [11] stood at 10.7 h; in [14] it was 5.1 h. The compound further gave a Vdss in series [13] of 10.3 L/kg.

The values are drawn from ChEMBL document CHEMBL4665801, “Pyrazole-Based Lactate Dehydrogenase Inhibitors with Optimized Cell Activity and Pharmacokinetic Properties” (J Med Chem, 2020).
